Rows were chosen to be rich in hits. Some 3.1% of all compounds tested hit in one or more screens of this group.
PP5 primary: blocks human protein phosphatase 5 activity; hit rate 0.18% among 320,000; purified PP5c, OMFP substrate fluorescence; P53041; inhibition, % at 6.7 µM;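 active means inhibition above the campaign's mean inhibition across all tested compounds plus 3 SD, cut at about 9.5% in these data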;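 further: 0% = DMSO only and 100% = 100 µM cantharidin control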
NadD block: blocks S. aureus nicotinate mononucleotide adenylyltransferase; hit rate 0.78% among 360,000; purified NadD enzyme, colorimetric absorbance read-out; inhibition, % at 20 µM; in the data active means inhibition above about 26%
Myeloid diff 2: myeloid differentiation induction | AID 624256 | calls only at 10 µM | hit rate 1% among 360,000 | ER-HoxA9 myeloid progenitors, lysozyme-GFP differentiation, flow cytometry;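 active means normalized GFP-positive differentiation at or above the plate's own cutoff, the solvent-only control mean plus 3 SD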;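 further: cells exposed to compound for four days before flow analysis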
HCV core dimer: blocks dimerization of HCV core protein | TR-FRET GST/Flag-core106 dimerization, 1536-well | inhibition, % at 5 µM | hit rate 0.33% among 300,000;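 active means inhibition above the mean of all tested compounds plus 3 SD, set per screening campaign, cut at about 45% in these data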
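System: GST-tagged and Flag-tagged HCV core protein residues 1-106 / Input: core106 proteins, GST 13.5 nM and Flag 17 nM / Buffer or medium: KF-containing HEPES buffer, pH 7.45, DTT, CHAPS, BSA / Probe or stimulus: Eu-anti-GST and XL665-anti-Flag labelled anti-tag antibodies / Schedule: 4 h, 22.5 °C incubation / Technique: TR-FRET 671 and 617 nm emission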
Fh CTSL1 inh: blocks F. hepatica cathepsin L1 in PFM18AAP counter-screen; recombinant F. hepatica cathepsin L1, Z-Leu-Arg-MCA fluorescence; inhibition, % at 5.96 µM; hit rate 0.49% among 300,000; AID 1906;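 active means inhibition above the mean of all tested compounds plus 3 SD, set per screening campaign, cut at about 17% in these data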;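 further: 0% = plate median of test compound wells and 100% = 1 µM Z-Phe-Ala-diazomethylketone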
PP1 counter: blocks human PP1-alpha phosphatase, a PP5 counter-screen. P62136. purified PP1alpha, OMFP fluorescence. inhibition, % at 6.7 µM. hit rate 0.9% among 320,000. AID 2235;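 active means inhibition above the mean inhibition of all tested compounds plus 3 SD, computed separately for each screening campaign, cut at about 15% in these data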
Target sequence (P62136 whole entry, looked up): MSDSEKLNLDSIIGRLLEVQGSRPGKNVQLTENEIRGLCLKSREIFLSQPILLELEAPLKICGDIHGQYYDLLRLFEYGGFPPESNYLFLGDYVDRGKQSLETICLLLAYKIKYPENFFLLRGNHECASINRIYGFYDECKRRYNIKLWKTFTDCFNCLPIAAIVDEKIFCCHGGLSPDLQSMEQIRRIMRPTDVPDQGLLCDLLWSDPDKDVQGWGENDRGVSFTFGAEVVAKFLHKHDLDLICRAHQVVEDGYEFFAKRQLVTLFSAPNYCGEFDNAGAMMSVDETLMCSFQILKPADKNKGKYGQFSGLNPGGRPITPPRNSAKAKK
Myeloid diff: compounds promoting myeloid differentiation; hit rate 2% among 2,300; shares compounds with Myeloid diff 2; AID 651706; ER-HoxA9 myeloid progenitors, GFP/Mac1 double-positive flow; calls only;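 active means share of green or green-and-red cells above 9 and 9% in run 1 or 4 and 3% in run 2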
GFP autofluor: counter-screen for myeloid differentiation promoters: compound fluorescence | AID 651707 | ER-HoxA9 myeloid progenitors, no estrogen, GFP autofluorescence flow cytometry; vehicle wells 0%, positive control 100% | hit rate 7.4% among 2,300 | fluorescence response, % (concentration not given with the values) | shares compounds with Myeloid diff 2;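 active means over 5% cells positive for green fluorescent reporter, or over 2% positive for both it and APC stain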;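 further: range taken on the double positive population between DMSO and positive control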
Starred values were filed as active, the others as inactive; i = inactive; / = not tested or not shown; + = active, no number.

SMILES	PP5 primary	NadD block	Myeloid diff 2	HCV core dimer	Fh CTSL1 inh	PP1 counter	Myeloid diff	GFP autofluor
O=C(C[C@H]1C=C[C@@H](NC(=O)c2ccncc2)[C@@H](CO)O1)NCC1CC1	/	/	i	/	/	/	/	/
Fc1ccc(CSc2ccc3nnc(-c4ccccn4)n3n2)cc1	-1	10	i	3	0	13	/	/
Fc1cccc(Cl)c1C1Nc2cccc3cccc(c23)N1	3	24	i	9	1	6	/	/
CN1CCN(c2ccc(-c3cc(NC=O)c4ncc(-c5ccccc5)n4c3)cc2)CC1	/	8	i	/	/	/	i	3
CCSC1=C(C#N)C2(CCCCC2)C(C#N)=C(N)N1	0	-2	i	1	-3	-1	/	/
COc1cccc(CNC(=O)COC(=O)c2ccc(-c3ccc(O)cc3)cc2)c1	/	-2	i	/	/	/	/	/
COc1ccc(N2CCN(Cc3nc4scc(-c5ccccc5)c4c(=O)[nH]3)CC2)cc1	2	4	i	6	-2	2	/	/
COc1cc(NCCCNC(C)C)c2nccc(C)c2c1	/	8	+	/	/	/	i	0
CCN1CCN(c2ccc(S(=O)(=O)N3CCCCC3)cc2NC(=O)c2ccc([N+](=O)[O-])s2)CC1	3	2	+	6	3	0	i	0
CC(=O)Nc1ccc(S(=O)(=O)N(C)CC(=O)Nc2ccccc2N2CCOCC2)cc1	-1	3	i	2	-3	-1	/	/
Cc1ccc(NC(=O)COc2ccc(/C=N/NC(=O)CSCc3ccccc3)cc2)cc1	3	-1	i	7	0	5	/	/
CCN(CCCNC(=O)c1nn(C)c2c1CS(=O)(=O)c1ccccc1-2)Cc1ccccc1	0	-6	i	5	1	2	/	/
CN1/C(=C/C=C/c2n(C)c3cc([N+](=O)[O-])c([N+](=O)[O-])cc3[n+]2C)C(C)(C)c2ccccc21	/	0	+	/	/	/	i	7.2*
Cc1ccc2nc(N3C(=O)C(O)=C(C(=O)c4cc5ccccc5o4)C3c3cccs3)sc2c1 (stereo not drawn)	1	25	i	16	-1	12	/	/
Cc1cc(C(=O)NC2CCCc3c2cnn3-c2cccc(C)c2C)n(C)n1 (stereo not drawn)	2	2	+	-21	2	-1	i	0
Cn1nc(C(C)(C)C)c([N+](=O)[O-])c1C(=O)N1CCCCCC1	2	2	i	1	0	2	/	/
CN(CC(=O)Nc1c(Cl)cccc1Cl)C(=O)C1CC(=O)N(Cc2ccccc2)C1 (stereo not drawn)	-1	3	i	/	/	-1	/	/
Cn1cc(-c2cnc3c(NC=O)cc(-c4cccc(C(F)(F)F)c4)cn23)cn1	/	-1	+	/	/	/	i	2
O=C(NCc1ccccc1Cl)c1ccc2nc([C@@H]3O[C@H](CO)[C@H](O)[C@H](O)[C@H]3O)[nH]c2c1	/	2	i	/	/	/	/	/
CCc1ccc(C2CC3C(CN2S(=O)(=O)c2ccc(C)cc2)[C@@H](O)C[C@@H](c2ccc(CC)cc2)N3S(=O)(=O)c2ccc(C)cc2)cc1 (stereo partly drawn)	/	/	i	/	/	/	/	/
CCOc1cccc(/C=N/NC(=O)c2cc(-c3cccn3C)n[nH]2)c1O	0	20	+	19	3	11	i	0
CCc1nc2ccc(C(=O)NCC3CCCCC3)cn2c1N(C)C(=O)c1cccc(OC)c1	/	6	i	/	/	/	/	/
Oc1ccc(C[C@H]2CNCCN2CCc2cccc(F)c2)cc1	2	-2	i	-34	-8	-1	/	/
CC(Oc1cccc(Br)c1)C(=O)NNC(=O)c1ccccn1 (stereo not drawn)	/	1	+	/	/	/	i	2
CC(C)C[C@H]1CN([C@@H](Cc2ccccc2)CN2CCC[C@@H]2CN2C(=O)C(=O)NC[C@@H]2Cc2ccc(O)cc2)C(=O)C(=O)N1CC1CCCCCC1	/	12	i	/	/	/	/	/
SMILES	PP5 primary	NadD block	Myeloid diff 2	HCV core dimer	Fh CTSL1 inh	PP1 counter	Myeloid diff	GFP autofluor
CC(C)(C)c1ccc(OCc2ccc(C(=O)NN)o2)cc1	3	5	+	1	5	3	i	0
CCN(c1ccccc1)S(=O)(=O)c1ccc(OC)c(NC(=O)C2=NN(c3ccccc3)C(=O)CC2)c1	/	18	i	/	/	/	/	/
C[C@H]1CN([C@@H](C)CO)C(=O)CCCn2nncc2CO[C@H]1CN(C)C(=O)CCC(F)(F)F	/	11	i	/	/	/	i	0
COc1cc(/C=C2/SC(=S)N(Cc3ccccc3)C2=O)ccc1OS(C)(=O)=O	-2	1	i	-39	3	3	/	/
CCOC(=O)c1ccc(NC(=O)c2nc[nH]c2C(=O)N(C)CCO)cc1	/	-1	+	/	/	/	i	0
O=C(CN1CCN(c2ncccn2)CC1)Nc1ccccc1-n1cccc1	2	1	+	0	-5	4	i	0
CCn1c(SCC(=O)NC2CCCCC2)nc2c(c1=O)SCC2	1	-3	i	2	-1	1	/	/
CC1CC(C)(C)NC(=S)N1CCCC(=O)NCc1ccccc1 (stereo not drawn)	-1	-4	i	-2	7	-4	i	0
Cc1ccc(S(=O)(=O)NC2CCSC2=O)cc1C (stereo not drawn)	1	-1	i	/	/	-4	/	/
CCc1ccc(NC(=O)C2CCN(c3c(N4CCCC4)c(=O)c3=O)CC2)cc1	3	1	i	8	-1	-8	/	/
O=C(c1cccc(Br)c1)N1CCN(S(=O)(=O)N2CCCCCC2)CC1	3	-10	i	0	-7	-2	/	/
COc1ccc(CCC(=O)NCCc2ccc(Cl)cc2)cc1	2	0	i	-4	1	0	/	/
C[C@H]1CN([C@@H](C)CO)C(=O)CCCn2nncc2CO[C@H]1CN(C)S(=O)(=O)c1cccc(F)c1	/	6	i	/	/	/	i	0
Cc1cc(C)nc(-n2ncc3c2CC(c2ccc(F)cc2)CC3=O)n1 (stereo not drawn)	2	6	i	-14	2	3	i	0
COc1ccc2c(c1)NC(=O)CC(c1ccccc1)=N2	3	-4	i	-3	0	-1	i	0
Cc1ccc(C(C(=O)NCCc2ccccc2)N(C(=O)c2csnn2)C2CC2)cc1 (stereo not drawn)	5	-1	i	-3	-1	-2	/	/
COCCNc1ccc([N+](=O)[O-])cc1C(=O)NC1CCCc2ccccc21 (stereo not drawn)	0	-5	i	10	2	-4	/	/
O=C(O)c1cccc(N/N=C/c2ccc(OC(F)(F)F)cc2)c1	0	-2	i	-6	7	4	/	/
Cc1cccc(N2CC(C)Cn3c2nc2c3c(=O)[nH]c(=O)n2C)c1 (stereo not drawn)	1	0	i	2	2	-2	/	/
CC12CCC(c3c(CO)nn(-c4ccccc4)c31)C2(C)C (stereo not drawn)	1	-8	i	-2	1	1	/	/
Cc1csc(SCC(=O)c2c(N)n(CC(C)C)c(=O)n(C)c2=O)n1	-1	-3	+	1	1	-3	i	51*
CN(C(=O)c1ccc2c(c1)OCO2)C1(C)CCS(=O)(=O)C1 (stereo not drawn)	0	-3	i	-5	-3	0	/	/

From PubChem BioAssay
